Assay results: ChEMBL document CHEMBL1124220 (J Med Chem, 1988)
Non-standard residues stand in square brackets, D forms with d. Residues, ends and D or L forms follow the SMILES beside them. 3Thi = N[C@@H](Cc1ccsc1)C(=O)O; Aib = CC(C)(N)C(=O)O; Sar = CNCC(=O)O

How the values were obtained:
Assay type in all cases: functional
Rattus norvegicus [1] = experiment: In vivo angiotensin II like activity was measured in rat blood pressure assay expressed as percent activity relative to A II
Oryctolagus cuniculus = organism: Oryctolagus cuniculus; experiment: In vitro agonist angiotensin II like activity was measured in the rabbit aorta strip assay
Method in brief: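 Isolated rabbit aortic strips in vitro. Agonist (AII-like) activity expressed as percent of the activity of AII.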

Rattus norvegicus [2] = experiment: Antagonist activity ID50 was measured in vivo in the rat blood pressure assay
Method in brief: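 Rat blood pressure in vivo, 250-g rats, compound given by infusion. AII dose-response curves measured before and during the infusion. ID50 expressed as ng/rat per min. Mean of at least five tests with standard error.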

Rattus norvegicus [3] = experiment: In vivo agonist angiotensin II like activity was measured in rat blood pressure increase by a 1 ug iv injection
Method in brief: (§1)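 Rat blood pressure in vivo. Residual AII-like activity read as the pressor rise (mmHg) after a 1-μg intravenous bolus of compound. Mean of at least five tests with standard error.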

Rattus norvegicus [4] = experiment: In vivo agonist angiotensin II like activity was measured in rat blood pressure assay; set-up: concentration or dose not given beside the values; method in brief: as §1

SMILES | Activity (Rattus norvegicus [1]) | Activity (Oryctolagus cuniculus) | ID50 (Rattus norvegicus [2]) | BP increase (Rattus norvegicus [3]) | Activity (Rattus norvegicus [3]) | Activity (Rattus norvegicus [4])
CC[C@H](C)[C@H](NC(=O)[C@H](Cc1ccc(O)cc1)NC(=O)[C@@H](NC(=O)[C@@H](N)CCCCN=C(N)N)C(C)C)C(=O)N[C@@H](Cc1c[nH]cn1)C(=O)N1CCC[C@H]1C(=O)N[C@@H](Cc1ccccc1)C(=O)O | 2.07% |  |  |  |  | 
CC[C@H](C)[C@H](NC(=O)[C@@H]1CCCN1C(=O)[C@H](Cc1c[nH]cn1)NC(=O)[C@@H](NC(=O)[C@H](Cc1ccc(O)cc1)NC(=O)[C@@H](NC(=O)[C@@H](C)N)C(C)C)[C@@H](C)CC)C(=O)O |  | 0% | 100 ng min-1 rat-1 | 5 mmHg |  | 
CC[C@H](C)[C@H](NC(=O)[C@@H]1CCCN1C(=O)[C@H](Cc1c[nH]cn1)NC(=O)[C@@H](NC(=O)[C@H](Cc1ccc(O)cc1)NC(=O)[C@@H](NC(=O)[C@H](N)CCCN=C(N)N)C(C)C)[C@@H](C)CC)C(=O)O |  | 0% | 100 ng min-1 rat-1 | 5 mmHg |  | 
CC[C@H](C)[C@H](NC(=O)[C@@H]1CCCN1C(=O)[C@H](Cc1c[nH]cn1)NC(=O)[C@@H](NC(=O)[C@H](Cc1ccc(O)cc1)NC(=O)[C@@H](NC(=O)[C@H](CCCCN=C(N)N)NC(=O)CNC)C(C)C)[C@@H](C)CC)C(=O)O |  | 0% | 50 ng min-1 rat-1 | 7.5 mmHg |  | 
CC[C@H](C)[C@H](NC(=O)[C@@H]1CCCN1C(=O)[C@H](Cc1c[nH]cn1)NC(=O)[C@@H](NC(=O)[C@H](Cc1ccc(O)cc1)NC(=O)[C@@H](NC(=O)[C@@H](CCCN=C(N)N)NC(=O)CNC)C(C)C)[C@@H](C)CC)C(=O)O |  | 0% | 100 ng min-1 rat-1 | 10 mmHg |  | 
CC[C@H](C)[C@H](NC(=O)[C@@H]1CCCN1C(=O)[C@H](Cc1cncn1C)NC(=O)[C@@H](NC(=O)[C@H](Cc1ccc(O)cc1)NC(=O)[C@@H](NC(=O)[C@H](CCCN=C(N)N)NC(=O)CNC)C(C)C)[C@@H](C)CC)C(=O)O |  | 0% | 100 ng min-1 rat-1 | 2.5 mmHg |  | 
CC[C@H](C)[C@H](NC(=O)[C@@H]1CCCN1C(=O)[C@H](Cc1c[nH]cn1)NC(=O)[C@@H](NC(=O)[C@H](Cc1ccc(O)cc1)NC(=O)[C@@H](NC(=O)[C@@H](CCCCN)NC(=O)CNC)C(C)C)[C@@H](C)CC)C(=O)O |  | 0% | 50 ng min-1 rat-1 | 12.5 mmHg |  | 
CC[C@@H](N)C(=O)N[C@H](C(=O)N[C@@H](Cc1ccc(O)cc1)C(=O)N[C@H](C(=O)N[C@@H](Cc1c[nH]cn1)C(=O)N1CCC[C@H]1C(=O)N[C@@H](Cc1ccccc1)C(=O)O)[C@@H](C)CC)C(C)C | 22% |  |  |  |  | 
CC[C@H](C)[C@H](NC(=O)[C@@H]1CCCN1C(=O)[C@H](Cc1c[nH]cn1)NC(=O)[C@@H](NC(=O)[C@H](Cc1ccc(O)cc1)NC(=O)[C@@H](NC(=O)[C@H](CCCNC(N)=O)NC(=O)CNC)C(C)C)[C@@H](C)CC)C(=O)O |  | 0% |  | 25 mmHg |  | 
CC[C@H](C)[C@H](NC(=O)[C@@H]1CCCN1C(=O)[C@H](Cc1c[nH]cn1)NC(=O)[C@@H](NC(=O)[C@H](Cc1ccc(O)cc1)NC(=O)[C@@H](NC(=O)[C@@H](N)CCCN=C(N)N)C(C)C)[C@@H](C)CC)C(=O)O |  | 0% | 200 ng min-1 rat-1 | 5 mmHg |  | 
CC[C@H](C)[C@H](NC(=O)[C@@H]1CCCN1C(=O)[C@H](Cc1c[nH]cn1)NC(=O)[C@@H](NC(=O)[C@H](Cc1ccc(O)cc1)NC(=O)[C@@H](NC(=O)[C@@H](C)NC)C(C)C)[C@@H](C)CC)C(=O)O |  | 0% | 25 ng min-1 rat-1 | 10 mmHg |  | 
CC[C@H](C)[C@H](NC(=O)[C@H](Cc1ccc(O)cc1)NC(=O)[C@@H](NC(=O)[C@@H](C)NC)C(C)C)C(=O)N[C@@H](Cc1c[nH]cn1)C(=O)N1CCC[C@H]1C(=O)N[C@@H](Cc1ccccc1)C(=O)O |  | 1.4% |  | 85 mmHg |  | 
CC[C@H](C)[C@H](NC(=O)[C@@H]1CCCN1C(=O)[C@H](Cc1c[nH]cn1)NC(=O)[C@@H](NC(=O)[C@H](Cc1ccc(O)cc1)NC(=O)[C@@H](NC(=O)[C@H](CCCN=C(N)N)NC(=O)CNC)C(C)C)[C@@H](C)CC)C(=O)O |  | 0% | 10 ng min-1 rat-1 | 10.2 mmHg |  | 
CC[C@H](C)[C@H](NC(=O)[C@H](Cc1ccc(O)cc1)NC(=O)[C@@H](NC(=O)[C@H](C)NC(=O)[C@@H](N)CC(=O)O)C(C)C)C(=O)N[C@@H](Cc1c[nH]cn1)C(=O)N1CCC[C@H]1C(=O)N[C@@H](Cc1ccccc1)C(=O)O (H-DAVYIHPF-OH) | 7.7% |  |  |  |  | 
CC[C@H](C)[C@H](NC(=O)[C@H](Cc1ccc(O)cc1)NC(=O)[C@@H](NC(=O)[C@H](CCCN=C(N)N)NC(=O)[C@@H](N)CC(=O)O)C(C)C)C(=O)N[C@@H](CCCCN)C(=O)N1CCC[C@H]1C(=O)N[C@@H](Cc1ccccc1)C(=O)O (H-DRVYIKPF-OH) |  |  |  |  | 0.1% | 
CC[C@H](C)[C@H](NC(=O)[C@H](Cc1ccc(O)cc1)NC(=O)[C@@H](NC(=O)C(C)(C)N)C(C)C)C(=O)N[C@@H](Cc1c[nH]cn1)C(=O)N1CCC[C@H]1C(=O)N[C@@H](Cc1ccccc1)C(=O)O (H-[Aib]VYIHPF-OH) |  | 0% |  | 60 mmHg |  | 
CC[C@H](C)[C@H](NC(=O)[C@@H]1CCCN1C(=O)[C@H](Cc1ccccc1)NC(=O)[C@@H](NC(=O)[C@H](Cc1ccc(O)cc1)NC(=O)[C@@H](NC(=O)[C@H](CCCN=C(N)N)NC(=O)CNC)C(C)C)[C@@H](C)CC)C(=O)O (H-[Sar]RVYIFPI-OH) |  | 0% | 100 ng min-1 rat-1 | 10 mmHg |  | 
CC[C@H](C)[C@H](NC(=O)[C@@H]1CCCN1C(=O)[C@H](Cc1c[nH]c2ccccc12)NC(=O)[C@@H](NC(=O)[C@H](Cc1ccc(O)cc1)NC(=O)[C@@H](NC(=O)[C@H](CCCN=C(N)N)NC(=O)CNC)C(C)C)[C@@H](C)CC)C(=O)O (H-[Sar]RVYIWPI-OH) |  | 0% | 100 ng min-1 rat-1 | 7.5 mmHg |  | 
CC[C@H](C)[C@H](NC(=O)[C@@H]1CCCN1C(=O)[C@H](Cc1ccsc1)NC(=O)[C@@H](NC(=O)[C@H](Cc1ccc(O)cc1)NC(=O)[C@@H](NC(=O)[C@H](CCCN=C(N)N)NC(=O)CNC)C(C)C)[C@@H](C)CC)C(=O)O (H-[Sar]RVYI[3Thi]PI-OH) |  | 0% | 100 ng min-1 rat-1 | 12.5 mmHg |  | 
CC[C@H](C)[C@H](NC(=O)[C@@H]1CCCN1C(=O)[C@H](Cc1c[nH]cn1)NC(=O)[C@@H](NC(=O)[C@H](Cc1ccc(O)cc1)NC(=O)[C@@H](NC(=O)CN(C)C(=O)CNC)C(C)C)[C@@H](C)CC)C(=O)O (H-[Sar][Sar]VYIHPI-OH) |  | 0% | 150 ng min-1 rat-1 | 8.5 mmHg |  | 
CC[C@H](C)[C@H](NC(=O)[C@H](Cc1ccc(O)cc1)NC(=O)[C@@H](NC(=O)[C@@H](N)CCCN=C(N)N)C(C)C)C(=O)N[C@@H](Cc1c[nH]cn1)C(=O)N1CCC[C@H]1C(=O)N[C@@H](Cc1ccccc1)C(=O)O (stereo in doubt; 6) |  | 43.3% |  |  |  | 33.3%
